Measured values as given in ChEMBL document CHEMBL3414525, “Macrocyclic compounds as anti-cancer agents: design and synthesis of multi-acting inhibitors against HDAC, FLT3 and JAK2” (Eur J Med Chem, 2015).
Calls of active or inactive are those of the source. The calls are words filed in the database; no cut-off is given here.

Columns and labels:
Histone deacetylase = assay: Inhibition of HDAC (unknown origin) using Fluor de Lys substrate after 2 hrs by microplate reader; assay type: protein assay, Homo sapiens
[1] = molecular target: T1, Receptor-type tyrosine-protein kinase FLT3 (Homo sapiens, UniProt P36888); assay: Inhibition of human recombinant FLT3 after 1 hr by LanthaScreen assay platform
T1 sequence (P36888 whole entry): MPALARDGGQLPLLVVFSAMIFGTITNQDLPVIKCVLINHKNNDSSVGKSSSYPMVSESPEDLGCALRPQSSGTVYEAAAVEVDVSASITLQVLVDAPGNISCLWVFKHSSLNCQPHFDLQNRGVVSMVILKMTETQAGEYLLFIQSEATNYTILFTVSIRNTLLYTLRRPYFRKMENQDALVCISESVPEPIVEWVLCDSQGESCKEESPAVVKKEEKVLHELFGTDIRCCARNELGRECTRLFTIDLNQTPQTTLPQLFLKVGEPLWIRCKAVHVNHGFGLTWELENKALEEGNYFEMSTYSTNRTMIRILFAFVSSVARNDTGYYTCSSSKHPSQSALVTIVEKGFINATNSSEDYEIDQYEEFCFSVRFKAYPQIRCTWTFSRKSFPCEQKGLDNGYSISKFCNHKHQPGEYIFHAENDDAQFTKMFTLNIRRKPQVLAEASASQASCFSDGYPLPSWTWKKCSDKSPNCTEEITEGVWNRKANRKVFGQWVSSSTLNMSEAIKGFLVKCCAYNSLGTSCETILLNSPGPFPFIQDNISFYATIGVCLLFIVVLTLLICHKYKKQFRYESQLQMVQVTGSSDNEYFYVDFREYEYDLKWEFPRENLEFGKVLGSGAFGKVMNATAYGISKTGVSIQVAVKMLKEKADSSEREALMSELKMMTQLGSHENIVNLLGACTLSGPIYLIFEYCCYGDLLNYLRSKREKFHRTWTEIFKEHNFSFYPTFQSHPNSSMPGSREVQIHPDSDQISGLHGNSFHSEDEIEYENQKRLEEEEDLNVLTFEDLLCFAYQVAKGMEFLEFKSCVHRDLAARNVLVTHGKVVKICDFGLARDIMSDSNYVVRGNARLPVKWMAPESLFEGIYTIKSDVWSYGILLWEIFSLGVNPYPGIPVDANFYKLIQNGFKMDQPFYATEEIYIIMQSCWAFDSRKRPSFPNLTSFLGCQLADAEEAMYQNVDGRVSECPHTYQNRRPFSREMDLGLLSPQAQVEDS
Outline: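 TR-FRET binding format. Recombinant FLT3 incubated 1 h at room temperature with Eu-anti-His antibody, Alexa Fluor 647-labelled kinase tracer 236 and varied compound concentrations. Signal read as the 665/615 nm emission ratio. Values are means ± SD of three independent experiments.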

[2] = molecular target: T2, Tyrosine-protein kinase JAK2 (Homo sapiens, UniProt O60674); assay: Inhibition of human recombinant JAK2 using Z'LYTETry6 peptide substrate after 1 hr by microplate reader
T2 sequence (O60674 whole entry): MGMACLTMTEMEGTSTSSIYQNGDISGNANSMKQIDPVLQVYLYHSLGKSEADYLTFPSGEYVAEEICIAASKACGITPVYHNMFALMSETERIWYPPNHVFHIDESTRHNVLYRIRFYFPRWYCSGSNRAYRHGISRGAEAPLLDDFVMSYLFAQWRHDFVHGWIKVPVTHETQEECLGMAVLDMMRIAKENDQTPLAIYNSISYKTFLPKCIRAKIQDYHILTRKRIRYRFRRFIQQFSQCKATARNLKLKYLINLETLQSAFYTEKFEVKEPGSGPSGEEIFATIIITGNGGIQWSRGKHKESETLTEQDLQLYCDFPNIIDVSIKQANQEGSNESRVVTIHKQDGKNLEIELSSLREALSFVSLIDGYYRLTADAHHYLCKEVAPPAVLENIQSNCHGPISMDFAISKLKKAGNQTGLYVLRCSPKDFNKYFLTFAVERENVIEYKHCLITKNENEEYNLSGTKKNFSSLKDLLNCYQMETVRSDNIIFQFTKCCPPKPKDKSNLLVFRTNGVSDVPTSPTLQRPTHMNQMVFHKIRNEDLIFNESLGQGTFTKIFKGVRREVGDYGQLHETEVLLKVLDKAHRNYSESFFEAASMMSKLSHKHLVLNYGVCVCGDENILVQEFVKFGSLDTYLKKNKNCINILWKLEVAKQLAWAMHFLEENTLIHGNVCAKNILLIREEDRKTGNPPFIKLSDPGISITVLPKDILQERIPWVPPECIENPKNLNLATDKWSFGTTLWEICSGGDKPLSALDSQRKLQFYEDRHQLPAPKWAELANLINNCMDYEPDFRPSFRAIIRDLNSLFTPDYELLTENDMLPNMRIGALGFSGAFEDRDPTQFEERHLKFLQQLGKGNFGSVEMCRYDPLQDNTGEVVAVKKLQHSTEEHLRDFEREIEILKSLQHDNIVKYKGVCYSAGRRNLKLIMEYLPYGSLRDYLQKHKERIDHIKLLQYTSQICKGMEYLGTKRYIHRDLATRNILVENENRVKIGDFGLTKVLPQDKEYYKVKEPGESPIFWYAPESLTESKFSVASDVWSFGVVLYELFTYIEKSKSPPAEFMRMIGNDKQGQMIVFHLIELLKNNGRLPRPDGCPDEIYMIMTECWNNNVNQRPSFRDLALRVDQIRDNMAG

[3] = Antiproliferative activity against human HL60 cells assessed as growth inhibition after 48 hrs by CellTiter-Glo assay; assay type: functional; details: HL-60, 48 h
MV4-11 [4] = assay: Antiproliferative activity against human MV4-11 cells assessed as growth inhibition after 48 hrs by CellTiter-Glo assay; assay type: functional; details: MV4-11, 48 h
K562 = assay: Antiproliferative activity against human K562 cells assessed as growth inhibition after 48 hrs by CellTiter-Glo assay; assay type: functional; details: K562, 48 h
HEL = assay: Antiproliferative activity against human HEL cells assessed as growth inhibition after 48 hrs by CellTiter-Glo assay; assay type: functional
[5] = Antiproliferative activity against human HCT116 cells assessed as growth inhibition after 48 hrs by SRB assay; assay type: functional; details: HCT-116, 48 h
MCF7 = assay: Antiproliferative activity against human MCF7 cells assessed as growth inhibition after 48 hrs by SRB assay; assay type: functional; details: MCF7, 48 h
MDA-MB-435 = assay: Antiproliferative activity against human MDA-MB-435 cells assessed as growth inhibition after 48 hrs by SRB assay; assay type: functional; details: MDA-MB-435, 48 h
NCI-H460 = assay: Antiproliferative activity against human NCI-H460 cells assessed as growth inhibition after 48 hrs by SRB assay; assay type: functional; details: NCI-H460, 48 h
[6] = Antiproliferative activity against human OVCAR5 cells assessed as growth inhibition after 48 hrs by SRB assay; assay type: functional; details: OVCAR-5, 48 h
[7] = molecular target: Histone deacetylase (Homo sapiens) (UniProt Q13547+O15379+Q9UBN7+Q92769+Q9UQL6+Q8WUI4+Q9BY41+Q96DB2+P56524+Q9UKV0+Q969S8); assay: Induction of HDAC-mediated histone H3 acetylation in human MV4-11 cells after 24 hrs by Western blot analysis; assay type: cell-based
Outline: (§1)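 Cells plated at 0.2 × 10⁶ per mL with or without varied compound concentrations, incubated 24 h, then lysed in whole-cell lysis buffer. Total extracts run on SDS-PAGE and western blotted with antibodies to acetyl-histone H3, acetyl-tubulin, tubulin, phospho-FLT3 Y591, phospho-JAK2 Y1007/1008, phospho-STAT5 Y694 and phospho-AKT T308. HRP-labelled secondary antibodies used for detection.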

Tubulin (Homo sapiens) = Tubulin (Homo sapiens) (UniProt P68371+Q9H4B7+P0DPH7+P68366+Q13509+Q71U36+P04350+Q3ZCM7+P07437+P68363+Q9BQE3+Q6PEY2+Q13885+Q9BVA1+Q9BUF5); assay: Induction of tubulin acetylation in human MV4-11 cells after 24 hrs by Western blot analysis; assay type: cell-based; outline: as §1
[8] = molecular target: T2, Tyrosine-protein kinase JAK2; assay: Decrease in JAK2 phosphorylation in human HEL cells at 0.1 to 0.5 uM after 24 hrs by Western blot analysis; assay type: cell-based; outline: as §1
MV4-11 [9] = assay: Inhibition of STAT5 phosphorylation in human MV4-11 cells after 24 hrs by Western blot analysis; assay type: cell-based; outline: as §1
MV4-11 [10] = assay: Inhibition of AKT phosphorylation in human MV4-11 cells after 24 hrs by Western blot analysis; assay type: cell-based; outline: as §1
[11] = molecular target: Receptor-type tyrosine-protein kinase FLT3 (Homo sapiens) (UniProt P36888); details: HEL, 0.1 to 0.5 uM

| SMILES | IC50 (Histone deacetylase) [nM] | IC50 [1] [nM] | IC50 [2] [nM] | GI50 [3] [nM] | GI50 (MV4-11 [4]) [nM] | GI50 (K562) [nM] | GI50 (HEL) [nM] | GI50 [5] [nM] | GI50 (MCF7) [nM] | GI50 (MDA-MB-435) [nM] | GI50 (NCI-H460) [nM] | GI50 [6] [nM] | Activity [7] | Activity (Tubulin (Homo sapiens)) | inhibition [8] | inhibition (MV4-11 [9]) | inhibition (MV4-11 [10]) | inhibition [11] |
| --- | --- | --- | --- | --- | --- | --- | --- | --- | --- | --- | --- | --- | --- | --- | --- | --- | --- | --- |
| O=C(CCCCCCN1C/C=C/COCc2cccc(c2)-c2ccnc(n2)Nc2cccc(c2)C1)NO | 159 | 217 | 613 | 900 | 320 | 940 | 700 | 900 | 1130 | 1500 | 1190 | 1420 | – | – | – | – | – | – |
| O=C(CCCCCN1C/C=C/CCOc2cccc(c2)-c2ccnc(n2)Nc2cccc(c2)C1)NO | 152 | 108 | 1040 | 2620 | 530 | 2320 | 2260 | 1330 | 1320 | 2630 | 1600 | 1420 | – | – | – | – | – | – |
| O=C(CCCCC(=O)N1C/C=C/CCOc2cccc(c2)-c2ccnc(n2)Nc2cccc(c2)C1)NO | 848 | 556 | 246 | 1270 | 1010 | 1440 | 2110 | 1590 | 2090 | 2410 | 2250 | 1520 | – | – | – | – | – | – |
| O=C(CCCCCCN1C/C=C/CCOc2cccc(c2)-c2ccnc(n2)Nc2cccc(c2)C1)NO | 87 | 87 | 686 | 1030 | 270 | 1020 | 340 | 820 | 950 | 1770 | 1070 | 1220 | Dose-dependent effect | Dose-dependent effect | Active | Dose-dependent effect | Dose-dependent effect | Dose-dependent effect |
| CN1C/C=C/CCOc2cccc(c2)-c2ccnc(n2)Nc2cccc(c2)C1 [ZOTIRACICLIB] | – | 42 | 170 | 1130 | 660 | 1230 | 790 | – | – | – | – | – | – | – | – | – | – | – |
| O=C(CCCCCN1C/C=C/COCc2cccc(c2)-c2ccnc(n2)Nc2cccc(c2)C1)NO | 123 | 288 | 594 | 2300 | 520 | 2090 | 680 | – | – | – | – | – | – | – | – | – | – | – |
| O=C(CCCCCCCC(=O)N1C/C=C/COCc2cccc(c2)-c2ccnc(n2)Nc2cccc(c2)C1)NO | 334 | 272 | 835 | 1660 | 780 | 2640 | 4780 | – | – | – | – | – | – | – | – | – | – | – |
| O=C(CCCCN1C/C=C/CCOc2cccc(c2)-c2ccnc(n2)Nc2cccc(c2)C1)NO | 251 | 180 | 293 | 3030 | 660 | 2450 | 510 | 1530 | 1130 | 2720 | 1770 | 1220 | – | – | – | – | – | – |
| O=C(CCCCN1C/C=C/COCc2cccc(c2)-c2ccnc(n2)Nc2cccc(c2)C1)NO | 158 | 218 | 392 | 2050 | 370 | 1830 | 490 | 810 | 1070 | 1880 | 1420 | 1130 | – | – | – | – | – | – |
| O=C(CCCCCCC(=O)N1C/C=C/CCOc2cccc(c2)-c2ccnc(n2)Nc2cccc(c2)C1)NO | 310 | 1260 | 558 | 6730 | 5890 | 4790 | 5250 | – | – | – | – | – | – | – | – | – | – | – |
| O=C(CCCCC(=O)N1C/C=C/COCc2cccc(c2)-c2ccnc(n2)Nc2cccc(c2)C1)NO | 402 | 221 | 547 | 4430 | 2060 | 4970 | 2940 | – | – | – | – | – | – | – | – | – | – | – |
| O=C(CCCCCCCC(=O)N1C/C=C/CCOc2cccc(c2)-c2ccnc(n2)Nc2cccc(c2)C1)NO | 355 | – | – | 1950 | – | 2020 | 6260 | – | – | – | – | – | – | – | – | – | – | – |
| O=C(CCCCCCC(=O)Nc1ccccc1)NO [VORINOSTAT] | – | > 10000 | > 10000 | – | – | – | – | – | – | – | – | – | – | – | – | – | – | – |
| O=C(CCCCCCC(=O)N1C/C=C/COCc2cccc(c2)-c2ccnc(n2)Nc2cccc(c2)C1)NO | 293 | 833 | 684 | 2870 | 1410 | 4390 | 5030 | – | – | – | – | – | – | – | – | – | – | – |
